PMI act hi M6P: increases human PMI activity with near-saturating mannose 6-phosphate; P34949; coupled PMI enzyme assay, resazurin fluorescence, 20 min; stronger effect = higher value; 1 = untreated enzyme, 0 = substrate-free blank; activation factor at 20 µM; 190,000 compounds, 0.34% hits;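 active = activation factor of 2 or more at 20 µM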
Target sequence (P34949 whole entry, looked up): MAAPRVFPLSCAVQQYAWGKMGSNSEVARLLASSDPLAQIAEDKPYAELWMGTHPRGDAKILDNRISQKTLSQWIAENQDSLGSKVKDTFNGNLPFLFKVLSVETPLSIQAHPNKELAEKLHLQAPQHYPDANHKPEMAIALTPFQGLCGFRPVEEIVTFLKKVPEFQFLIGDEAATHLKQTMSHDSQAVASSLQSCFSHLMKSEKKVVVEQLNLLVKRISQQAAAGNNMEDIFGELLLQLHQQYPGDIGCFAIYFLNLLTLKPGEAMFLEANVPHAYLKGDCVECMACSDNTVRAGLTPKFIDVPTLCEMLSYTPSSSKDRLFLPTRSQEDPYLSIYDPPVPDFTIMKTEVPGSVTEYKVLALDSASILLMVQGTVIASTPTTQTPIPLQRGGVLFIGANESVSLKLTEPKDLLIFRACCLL
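assay system = human phosphomannose isomerase with PGI, G6PDH, diaphorase coupling enzymes | quantity = 15 ng/mL PMI | incubation = enzyme reaction with compound 20 min at room temperature | medium = HEPES pH 7.4 buffer with MgCl2 and Tween-20 | compound dosing = one concentration, 20 µM, in 1% DMSO | measured by = Diaphorase-driven resazurin-to-resorufin fluorescence, excitation 544, emission 590 nm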
DTT redox prof: compounds producing H2O2 with reducing agent – biochemical, NIH compound library profiling, artefact control for MLSCN library redox annotation, primary screen | activation, % at 10 µM | 200,000 compounds, 0.03% hits | DTT-dependent redox cycling H2O2, phenol red/HRP absorbance; 100% = 100 µM peroxide control, 0% = buffer;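 active = activation of at least 50% relative to the plate's high and low controls in the primary single-dose screen; inactive = activation below 50%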;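 also: compound incubated with DTT at 0.8 mM final as the reducing agent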
p97 ATPase inh: human p97 ATPase inhibition | P55072 | recombinant p97 ATPase, Kinase-Glo ATP luminescence, 3 h | inhibition, % at 8 µM | 220,000 compounds, 0.42% hits; in the data active = inhibition above about 15%
TbHK1 inh: T. brucei hexokinase 1 inhibition. 220,000 compounds, 0.11% hits. inhibition, % at 10 µM. recombinant TbHK1, G6PDH-coupled NADH A340. AID 1430;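 active = inhibition of 50% or more in the single-dose primary screen; inactive = inhibition below 50%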
G6PDH counter: counter-screen for G6PDH assay hits: L. mesenteroides G6PDH inhibition; Purified L. mesenteroides G6PDH, diaphorase/resazurin coupled fluorescence, 45 min; inhibition, % at 5 µM; 200,000 compounds, 0.12% hits; in the data active = inhibition above about 50%
PMI activator: phosphomannose isomerase (human) activation | P34949 | purified human PMI, coupled resazurin fluorescence, 20 min; stronger effect = higher value; 1 = vehicle control, 0 substrate-free wells | 190,000 compounds, 0.005% hits | activation factor at 20 µM | AID 1214;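 active = activation factor of 2 or more at 20 µM, relative to plate controls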
p97 confirm: confirmation of human p97 ATPase inhibitors; shares compounds with p97 ATPase inh; recombinant p97 ATPase, Kinase-Glo ATP luminescence; inhibition, % at 8 µM; 760 compounds, 44% hits; AID 1517;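 active = percent inhibition of p97 ATPase above a set limit, the primary screen's mean plus 3 SD, cut at about 15% in these data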
Hits are given with their value; 0 = inactive; - = not tested or not shown. Only some compounds are listed: those with a hit (about 0.91% of all), similar ones and a draw of the others.

SMILES	PMI act hi M6P	DTT redox prof	p97 ATPase inh	TbHK1 inh	G6PDH counter	PMI activator	p97 confirm
CCc1ccc(Nc2nnc(SC3CCOC3=O)s2)cc1 (stereo not given)	0	0	0	0	0	0	-
Cn1cccc1/C=C1\SC(=Nc2ccccc2)NC1=O	-	-	0	0	-	-	-
O=C(Nn1cnc2ccccc2c1=O)c1ccccc1[N+](=O)[O-]	0	0	0	0	0	0	-
c1ccc(NC2=Nc3cccc4cccc2c34)cc1	0	0	0	0	0	0	-
COc1ccc(S(=O)(=O)n2nc(-c3cc(OC)c(OC)c(OC)c3)cc2N)cc1OC	0	0	0	0	0	0	-
CCOC(=O)/C(N=Nc1ccc(F)cc1)=C(/O)c1ccc([N+](=O)[O-])cc1	0	0	0	0	0	0	-
CC1=NN(c2ccc(C)cc2C)C(=O)C1C(c1ccccc1O)C1C(=O)N(c2ccc(C)cc2C)N=C1C (stereo not given)	0	0	28	0	0	0	0
COc1cc(NC(=O)c2ccccc2-c2ccccc2)cc(OC)c1	0	0	0	0	0	0	-
CCOC(=O)c1cc([N+](=O)[O-])c([N+](=O)[O-])cc1NC(C)=O	0	0	16	0	0	0	35
Cc1ccc(N/C(C(Cl)=C(Cl)Cl)=C(/Cl)[N+](=O)[O-])c(C)c1	0	0	19.5	0	0	0	21.3
Oc1ccccc1-c1nnc(SCCN2CCOCC2)n1Cc1ccccc1	0	0	15.3	0	0	0	0
O=c1cc(N=Nc2ccc(Cl)cc2)[nH]c(=O)[nH]1	-	-	28	0	-	-	15
COC(=O)c1ccccc1NC(=S)NC(=O)C1CCCCC1	0	0	17.6	0	0	0	18.9
O=c1cccccc1NN=C1CCCCC1	-	-	0	0	-	-	-
COc1ccc(-c2cc(N)n(S(=O)(=O)c3c(F)c(F)c(F)c(F)c3F)n2)cc1OC	0	0	22	0	0	0	26
COC(=O)c1ccc(NCCc2csc(-c3ccc(C)cc3)n2)c([N+](=O)[O-])c1	0	0	0	0	0	0	-
Nc1ccc(Sc2cc(Cl)nc(N)n2)cc1	0	0	0	0	0	0	-
COc1cc(/C=C/c2ccc3c(Br)cc(Br)c(O)c3n2)ccc1O	-	-	18.2	0	-	-	15.2
Cc1nc2cc(-c3ccsc3-n3c(C)ccc3C)[nH]n2c(=O)c1Cl	0	0	29.8	0	0	0	0
Cn1cccc1/C=C1\SC(=Nc2ccc(O)cc2)NC1=O	-	-	16	0	-	-	23
COc1cc(/C=N/NC(=O)c2cc(-c3ccco3)nc3ccccc23)cc(OC)c1O	-	-	16.2	0	-	-	0
O=c1c2ccccc2nc2c3ccccc3c(Cl)nn12	-	0	21	0	0	-	25
COc1ccc2c(CC(=O)NCc3cccs3)coc2c1	0	0	0	0	0	0	-
CCOC(=O)C1=C(c2ccccc2)ON(C)C1c1ccccc1 (stereo not given)	0	0	0	0	0	0	-
Cc1ccc2[nH]c(=O)c(CN(CCCN(C)C)C(=O)Nc3ccc(F)cc3)cc2c1	0	0	16	0	0	0	0
SMILES	PMI act hi M6P	DTT redox prof	p97 ATPase inh	TbHK1 inh	G6PDH counter	PMI activator	p97 confirm
COc1ccccc1C(C)NC(=O)CCOc1cccc(C)c1 (stereo not given)	0	0	0	0	0	0	-
CCN1CC(CN(C)Cc2nc(-c3ccc(OC)c4ccccc34)oc2C)CC1=O (stereo not given)	0	0	0	0	0	0	-
CCN(CC)CCNC(=O)c1ccc(N2CCCCC2)c(NS(=O)(=O)c2ccc(C)cc2)c1	0	0	0	0	0	0	-
O=C(CSc1ccsc1[N+](=O)[O-])N1CCN(c2ccccn2)CC1	0	0	18	0	0	0	0
O=C(O)c1cccc(NC2=Nc3cccc4cccc2c34)c1	-	-	16.0	0	-	-	0
COc1ccc(NC(=O)C(C)Sc2nnc3c4c(nc(-c5ccc(OC)cc5)n23)CC(C)(C)OC4)cc1 (stereo not given)	0	0	0	0	0	0	-
CCOC(=O)CC(C#N)c1c[nH]c2ccccc12 (stereo not given)	0	0	16	0	0	0	0
Cc1cc(C)c2c(N=NN3CCCCC3)[nH]nc2n1	0	0	0	0	0	0	-
O=C(Nc1ccc(S(=O)(=O)Nc2ncccn2)cc1)c1cccc(S(=O)(=O)N2CCOCC2)c1	-	-	0	0	-	-	-
Cc1c(N(C(=O)CNC(=O)c2ccccc2)C2(C(=O)NC3CCCCC3)CCCCC2)c(=O)n(-c2ccccc2)n1C	0	0	0	0	0	0	-
COc1cccc(CC2(CO)CCN(CC3=CC[C@H]4C[C@@H]3C4(C)C)CC2)c1	0	0	0	0	0	0	-
CC1CCCC(NC(=O)CCn2c(=S)oc3ccccc32)C1C (stereo not given)	-	-	0	0	-	-	-
O=C(CSc1ccccc1)N1CCN(c2ccccn2)CC1	0	0	0	0	0	0	-
C(=N\Nc1nc(N2CCOCC2)nc(N2CCOCC2)n1)/c1ccco1	-	0	18	0	0	-	0
Cc1ccc([N+](=O)[O-])cc1NC(=O)CCCOc1ccccc1	0	0	0	0	0	0	-
Cc1ccc(NC(=O)/C(=C\c2ccc3c(c2)OCO3)NC(=O)c2ccco2)cc1	0	0	0	0	0	0	-
O=C(Cn1nnc(-c2ccc(CN3CCOCC3)cc2)n1)N(c1ccccc1)c1ccccc1	0	0	0	0	0	0	-
Nc1nc(N)c2cc(Sc3ccc4ccccc4c3)ccc2n1	-	-	15	0	-	-	24
Cn1cccc1/C=C1\SC(=Nc2cccc(O)c2)NC1=O	-	-	16	0	-	-	0
CCCCCCCCC[n+]1cccc2c3ccccc3ccc21	0	0	0	0	0	0	-
N#CC1=C2SCN(c3ccccc3)CN2C(=O)CC1c1c(Cl)cccc1Cl (stereo not given)	0	0	17	0	0	0	0
CC(=O)N(C(C)=O)c1nc(-c2ccccc2)cn1/N=C/c1cccc([N+](=O)[O-])c1	-	-	18	0	-	-	24
O=C(CCn1c(=S)oc2ccccc21)NC1CCCCCC1	-	-	15.5	0	-	-	0
CNC(=O)/C(C#N)=C/c1c(N2CC(C)OC(C)C2)nc2ccccn2c1=O (stereo not given)	0	0	0	0	0	0	-
CCOC(=O)C1(CCOC)CCN(Cc2nc(C(C)C)cs2)CC1	0	0	0	0	0	0	-
COc1ccc(CCn2c(N)c(C(=O)NCc3ccco3)c3nc4ccccc4nc32)cc1	0	0	16	0	0	0	0

Assay outcomes from PubChem.
